Article PMC3483880 (Pure and applied chemistry. Chimie pure et appliquee, 2012)
≈ marks a conversion by molar mass, not a printed value. Entries after “also recorded” stand apart in the source; their conditions may differ. Read-outs that look alike come from different tables or passages of the source.

Columns and labels:
[1] = target: Leishmania DNA topoisomerase IB enzyme (LdTopIB) (Leishmania donovani, UniProt A0A3Q8IHS4+Q8WQM6); experiment: Inhibition of the relaxation activity of recombinant LdTopIB; type: biochemical; settings: plasmid DNA relaxation assay
In short: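 One unit of recombinant Leishmania donovani TopIB was incubated with negatively supercoiled pHOT plasmid DNA for 30 min at 37 °C, with test compound at 3.1–150 or 3.125–100 µM. A DMSO lane served as control. Reactions were stopped with 1% SDS plus 6.1 µg proteinase K. Products were separated on agarose gel and stained with ethidium bromide to score supercoiled, nicked and relaxed topoisomer bands.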

[2] = system: human TopIB (hTopIB); experiment: Inhibition of the relaxation activity of human TopIB; type: biochemical; settings: 3.125−100 μM acid 1, 30 min at 37°C
In short: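 Human TopIB relaxed supercoiled pHOT plasmid DNA alongside recombinant LdTopIB, with test compound at 3.125–100 µM and a DMSO vehicle lane. Reactions stopped with 1% SDS plus 6.1 µg proteinase K. Products resolved on agarose gel and stained with ethidium bromide. Supercoiled, nicked and relaxed topoisomer bands scored against a DNA-only lane (0.2 µg plasmid).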

[3] = system: Leishmania donovani promastigotes; experiment: Antiprotozoal activity; type: cell-based; settings: for EC50: read-out: L. donovani promastigotes (EC50)
[4] = system: Murine macrophages; experiment: Toxicity towards murine macrophages; type: cell-based; settings: for IC50: read-out: Murine macrophages (IC50)
[5] = system: L. donovani promastigotes; settings: at 100 μg/mL; cited from earlier work
[6] = system: Leishmania donovani promastigotes; settings: earlier work; cited from earlier work
[7] = system: L. donovani; settings: cited from earlier work

Row | EC50 [3] [µM] | SMILES | Effectiveness against L. donovani promastigotes (in words) [3] | IC50 [4] [µM] | Effect on motility of L. donovani promastigotes [5] | also measured
1 | 404 ± 11.9 | CCCCCCCCCC/C=C\CCCC(OC)C(=O)O (racemic) [Acid 1, (±)-2-methoxy-6Z-heptadecenoic acid] | not effective against L. donovani promastigotes | 484 ± 15.8 | – | Inhibition of LdTopIB (in words) [1]: able to inhibit LdTopIB; Inhibition of hTopIB (in words) [2]: not effective against hTopIB
2 | 74 ± 17.1 | CCCCCCCCCCC#CCCCC(OC)C(=O)O (racemic) [Acid 2, (±)-2-methoxy-6-heptadecynoic acid] | – | > 700 | – | Inhibition of LdTopIB (in words) [1]: inhibit LdTopIB; Toxicity towards murine macrophages (in words) [4]: did not display toxicity towards murine macrophages
3 | > 1000 | CCCCCCCCCCCCCCCC(OC)C(=O)O (racemic) [Acid 3, (±)-2-methoxyheptadecanoic acid] | not effective at all against the parasite | > 1000 | – | Inhibition of LdTopIB (in words) [1]: did not inhibit LdTopIB; also recorded: do not inhibit the enzyme; also recorded: not inhibiting the enzyme
4 | > 100 | CCCCCCCCCCCCCCCCC(=O)O [n-heptadecanoic, n-heptadecanoic acid] | not effective at all against the parasite | 52.6 ± 7.5 | – | Effectiveness towards L. donovani promastigotes (in words) [6]: not effective at all

More lines, now with the values behind:

Row | SMILES | EC50 [3] [µM] | Effectiveness against L. donovani promastigotes (in words) [3] | IC50 [4] [µM] | Effect on motility of L. donovani promastigotes [5] | also measured
5 | CCCCCCCCCCC#CCCCCC(=O)O [6-heptadecynoic, 6-heptadecynoic acid] | – | – | – | – | EC50 ([3]; Leishmania donovani): 25.1 ± 1.4 µM; Toxicity towards murine macrophages (in words) [4]: considerable toxicity towards murine macrophages; IC50 ([4]; Mus musculus, Macrophage): 21.3 ± 0.9 µM
6 | CCCCCCCCCC/C=C\CCCCC(=O)O [6Z-heptadecenoic, 6Z-heptadecenoic acid] | > 100 | not effective against L. donovani promastigotes | 44.4 ± 1.6 | – | –
7 | CCCCCCCCCCCCCCCCOP(=O)([O-])OCC[N+](C)(C)C [miltefosine] | – | – | – | – | EC50 ([3]; Leishmania donovani): 0.8 ± 0.1 µM; IC50 ([4]; Mus musculus, Macrophage): 1.9 ± 0.4 µM
8 | CCCCCCCCCC(=O)O [n-decanoic acid] | – | – | – | inhibited the motility | –
9 | CCCCCCCCCCCC(=O)O [n-dodecanoic acid] | – | – | – | inhibited the motility | –
10 | CCCCCCCCCCCCCCCCCCCC(=O)O [n-eicosanoic acid] | – | – | – | – | Effectiveness towards L. donovani promastigotes (in words) [6]: not effective at all
11 | CCCCCCCCCCCCCCCC(=O)O [n-hexadecanoic acid] | – | – | – | inhibited the motility | –
12 | CCCCCCCCCCCCCCCCCC(=O)O [n-octadecanoic acid] | – | – | – | – | MIC against L. donovani [7]: 1390 µM (≈ 395 µg/mL)
13 | CCCCCCCC/C=C\CCCCCCCC(=O)O [oleic acid] | – | – | – | no effect | MIC against L. donovani [7]: 90 µM (≈ 25.4 µg/mL)
